Reference: ChEMBL document CHEMBL1123101, “Pseudosymmetry and bioisosterism in biaryl pyridyl competitive histamine H2-receptor antagonists” (J Med Chem, 1985)
The source made the active and inactive calls. The rule behind the calls is not given here.

Key:
[1] = Partition coefficient (logP); assay type: physicochemical; conditions: octanol/water
[2] = molecular target: Histamine H2 receptor (Cavia porcellus) (UniProt P47747); assay: Dissociation constant of H2 receptor antagonist activity against guinea pig atrium; assay type: functional, tissue-based; conditions: Cardiac atrium
Canis familiaris [3] = assay: Antisecretory dose in mg/kg required for 50% inhibition in dogs by intravenous administration; assay type: functional, Canis lupus familiaris
In short: (§1)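 Pentagastrin-stimulated Heidenhain pouch dogs were dosed iv, and acid output was titrated from 30-min collections. Percent inhibition compares the lowest post-dose output with the pre-dose mean. The dose giving 50% inhibition came from linear regression of log dose on percent inhibition in n dogs.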

Canis familiaris [4] = assay: Maximum percent inhibition of acid output in pentagastrin-stimulated Heidenhain pouch dog following 10 mg/kg i.v. administration.; assay type: functional; conditions: Canis lupus familiaris, route intravenous
In short: (§2)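 Fasted unanesthetized Heidenhain pouch dogs, with acid output stimulated to near maximum by continuous pentagastrin infusion into a leg vein. Gastric juice was collected every 30 min, ten collections per dog. Acid was titrated to pH 7.4 with 0.1 N NaOH. Compound or vehicle was given iv 90 min after the infusion started. Percent inhibition compares the lowest post-dose acid output with the mean output just before dosing. Single experiments.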

Canis familiaris [5] = assay: Maximum percent inhibition of acid output in pentagastrin-stimulated Heidenhain pouch dog following 1 mg/kg i.v. administration.; assay type: functional; conditions: Canis lupus familiaris, route intravenous; in short: as §2
Canis familiaris [6] = assay: Maximum percent inhibition of acid output in pentagastrin-stimulated Heidenhain pouch dog at dose (25 mg/kg) administered intravenously; assay type: functional; conditions: Canis lupus familiaris, iv; in short: as §2
Canis familiaris [7] = assay: Maximum percent inhibition of acid output in pentagastrin-stimulated Heidenhain pouch dog at dose (5 mg/kg) administered intravenously; assay type: functional; conditions: Canis lupus familiaris, iv; in short: as §2
Canis familiaris [8] = assay: Maximum percent inhibition of acid output in pentagastrin-stimulated Heidenhain pouch dog at dose (8 mg/kg) administered intravenously; assay type: functional; conditions: Canis lupus familiaris, iv; in short: as §2
Canis familiaris [9] = assay: Maximum percent inhibition of acid output in pentagastrin-stimulated Heidenhain pouch dog at dose (9 mg/kg) administered intravenously; assay type: functional; conditions: Canis lupus familiaris, iv; in short: as §2
Canis familiaris [10] = assay: Maximum percent inhibition of acid output in pentagastrin-stimulated Heidenhain pouch dog at dose (23 mg/kg) administered intravenously; assay type: functional; conditions: Canis lupus familiaris, iv; in short: as §2
Canis familiaris [11] = species on record: Canis familiaris; assay: Effective dose for acid output in pentagastrin-stimulated Heidenhain pouch dog; assay type: functional, Canis lupus familiaris; in short: as §1
[12] = molecular target: Histamine H2 receptor (Cavia porcellus) (UniProt P47747); assay: Dissociation constant of H2 receptor antagonist activity against guinea pig atrium;NA means not active; assay type: functional, tissue-based; conditions: Cardiac atrium
In short: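 Right atria from guinea pigs killed by a blow to the head, hung isometrically in oxygenated (95% O2/5% CO2) Krebs–Henseleit buffer at pH 7.4 and 32 ± 2 °C, and stabilized about 1 h. Histamine dose–response curves were run before and after antagonist at set final concentrations, with 3- or 30-min drug equilibration. DR is the ratio of half-maximal histamine concentrations. KB = B/(DR − 1). Schild slope is log(DR − 1) vs log B.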

Canis familiaris [13] = assay: Maximum percent inhibition of acid output in pentagastrin-stimulated Heidenhain pouch dog at dose (0.5 mg/kg) administered intravenously; assay type: functional; conditions: Canis lupus familiaris, iv; in short: as §2
Canis familiaris [14] = assay: Maximum percent inhibition of acid output in pentagastrin-stimulated Heidenhain pouch dog at dose(mg/kg) administered intravenously; assay type: functional, Canis lupus familiaris; in short: as §2

Chain of Histamine H2 receptor (Cavia porcellus) (P47747 whole entry): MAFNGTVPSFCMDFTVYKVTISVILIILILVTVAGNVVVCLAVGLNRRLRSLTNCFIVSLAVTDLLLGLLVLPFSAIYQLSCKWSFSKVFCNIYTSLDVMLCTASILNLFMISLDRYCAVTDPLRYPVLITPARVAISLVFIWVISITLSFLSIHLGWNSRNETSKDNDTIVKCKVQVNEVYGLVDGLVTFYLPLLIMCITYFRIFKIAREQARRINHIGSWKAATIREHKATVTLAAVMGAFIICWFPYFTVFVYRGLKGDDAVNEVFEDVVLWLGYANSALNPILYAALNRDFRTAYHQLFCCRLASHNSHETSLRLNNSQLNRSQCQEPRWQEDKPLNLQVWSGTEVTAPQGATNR

Row | SMILES | logP [1] | KB [2] | -Log I50 (Canis familiaris [3]) | inhibition in vivo at 10 mg/kg (Canis familiaris [4]) | inhibition in vivo at 1 mg/kg (Canis familiaris [5]) | further results
1 | Cc1nc(-c2ccncc2)c[nH]1 | – | – | – | – | – | inhibition in vivo at 25 mg/kg (Canis familiaris [6]): 56%
2 | Cc1cc(-c2c[nH]c(C)n2)ccn1 | – | 4.6 µM | – | 24% | – | –
3 | CCNc1cc(-c2c[nH]c(N)n2)ccn1 | – | 3.3 µM | – | 74% | 22% | –
4 | CCNc1cc(-c2c[nH]cn2)ccn1 | – | 0.59 µM | – | 27% | – | –
5 | CCNc1cc(-c2c[nH]c(C)n2)ccn1 | – | 1.4 µM | – | 55% | – | –
6 | Cc1cc(-c2n[nH]c(N)n2)ccn1 | – | 13 µM | – | – | 26% | inhibition in vivo at 5 mg/kg (Canis familiaris [7]): 60%
7 | Nc1n[nH]c(-c2ccnc(N3CCCC3)c2)n1 | – | – | – | – | 0% | –
8 | CCNc1cc(-c2nc[nH]n2)ccn1 | – | 5 µM | – | 29% | – | –
9 | Cc1n[nH]c(-c2ccnc(Cc3ccccc3)c2)n1 | – | – | – | 31% | – | –
10 | CCc1cc(-c2n[nH]c(N)n2)ccn1 | – | 1.8 µM | – | – | – | inhibition in vivo at 5 mg/kg (Canis familiaris [7]): 55%
11 | CCCc1cc(-c2n[nH]c(N)n2)ccn1 | – | 4 µM | – | – | – | inhibition in vivo at 5 mg/kg (Canis familiaris [7]): 0%
12 | CCNc1cc(-c2n[nH]c(Cc3ccccc3)n2)ccn1 | – | – | – | 19% | – | KB [12]: inactive
13 | CN(C)c1cc(-c2n[nH]c(N)n2)ccn1 | – | 3.2 µM | – | – | 48% | inhibition in vivo at 5 mg/kg (Canis familiaris [7]): 80%
14 | CCN(C)c1cc(-c2n[nH]c(N)n2)ccn1 | – | – | – | – | 42% | –
15 | CN/C(=N\CCSCc1nc[nH]c1C)NC#N [CIMETIDINE] | – | – | – | – | – | ED50 (Canis familiaris [11]): 1.02 mg/kg
16 | Cc1n[nH]c(-c2ccnc(CO)c2)n1 | – | 23 µM | – | 7% | – | –
17 | CC(C)Nc1cc(-c2n[nH]c(N)n2)ccn1 | – | 3.6 µM | – | – | – | inhibition in vivo at 5 mg/kg (Canis familiaris [7]): 52%
18 | CCNc1cc(-c2n[nH]c(NC)n2)ccn1 | – | 1.3 µM | – | 72% | 35% | –
19 | CCCCCCCCCCNc1cc(-c2n[nH]c(N)n2)ccn1 | 4.07 | – | -1.7 | – | – | Inhibition (Canis familiaris [14]): 14%; Kb [2]: 4.78 µM
20 | Nc1cc(-c2n[nH]c(N)n2)ccn1 | 0.11 | 2.2 µM | -0.306 | – | – | ED50 (Canis familiaris [11]): 2.35 mg/kg
21 | CNc1cc(-c2n[nH]c(N)n2)ccn1 | 0.694 | 0.56 µM | 0 | – | 50% | –
22 | Nc1n[nH]c(-c2ccnc(Nc3ccccc3)c2)n1 | – | – | – | 0% | – | –

Now from value to molecule, other results behind:

Row | logP [1] | KB [2] | SMILES | -Log I50 (Canis familiaris [3]) | inhibition in vivo at 10 mg/kg (Canis familiaris [4]) | inhibition in vivo at 1 mg/kg (Canis familiaris [5]) | further results
23 | 3.3 | 0.27 µM | CCCCCCNc1cc(-c2n[nH]c(N)n2)ccn1 | -1.2 | 40% | – | –
24 | 2.85 | 0.3 µM | Nc1n[nH]c(-c2ccnc(NCc3ccc(Cl)cc3)c2)n1 | -0.428 | – | 21% | –
25 | 3.08 | 0.11 µM | Cc1ccc(CNc2cc(-c3n[nH]c(N)n3)ccn2)cc1C | -0.718 | – | – | inhibition in vivo at 5 mg/kg (Canis familiaris [7]): 49%
26 | – | 1.3 µM | CCNc1cc(-c2n[nH]c(CC)n2)ccn1 | – | – | – | inhibition in vivo at 5 mg/kg (Canis familiaris [7]): 17%
27 | 3.05 | – | Nc1n[nH]c(-c2ccnc(NCCCc3ccccc3)c2)n1 | – | 30% | – | –
28 | 1.61 | 0.77 µM | CCCNc1cc(-c2n[nH]c(N)n2)ccn1 | -0.379 | – | 33% | inhibition in vivo at 5 mg/kg (Canis familiaris [7]): 64%
29 | 2.69 | 0.13 µM | Cc1ccc(CNc2cc(-c3n[nH]c(N)n3)ccn2)cc1 | -1.03 | – | – | inhibition in vivo at 5 mg/kg (Canis familiaris [7]): 33%
30 | 0.94 | 3.5 µM | COCCNc1cc(-c2n[nH]c(N)n2)ccn1 | -0.88 | 50% | 11% | –
31 | 1.26 | 0.48 µM | C=CCNc1cc(-c2nc(N)n[nH]2)ccn1 | -0.37 | – | 31% | –
32 | 2.63 | 1.9 µM | Nc1n[nH]c(-c2ccnc(NCCc3ccccc3)c2)n1 | -1 | 50% | – | –
33 | – | 0.14 µM | CC(C)(C)c1ccc(CNc2cc(-c3n[nH]c(N)n3)ccn2)cc1 | – | – | – | inhibition in vivo at 8 mg/kg (Canis familiaris [8]): 0%
34 | 2.15 | 0.67 µM | CCCCNc1cc(-c2n[nH]c(N)n2)ccn1 | -0.5 | – | 29% | inhibition in vivo at 9 mg/kg (Canis familiaris [9]): 69%
35 | 2.15 | 0.71 µM | Nc1n[nH]c(-c2ccnc(NCc3ccccc3)c2)n1 | -0.568 | 72% | 21% | –
36 | – | 11 µM | CCCc1n[nH]c(-c2ccnc(NCC)c2)n1 | – | 45% | – | –
37 | – | 42 µM | Nc1n[nH]c(-c2ccncc2)n1 | – | 43% | – | inhibition in vivo at 23 mg/kg (Canis familiaris [10]): 73%
38 | 1.13 | 0.23 µM | CCNc1cc(-c2n[nH]c(N)n2)ccn1 | -0.028 | – | – | ED50 (Canis familiaris [11]): 0.87 mg/kg
39 | – | 0.55 µM | CCNc1cc(-c2n[nH]c(C)n2)ccn1 | – | – | 35% | –
40 | – | 4.5 µM | CCNc1cc(-c2n[nH]c(CO)n2)ccn1 | – | 53% | 20% | –
41 | – | 4.7 µM | CCNc1cc(-c2n[nH]c(NCC)n2)ccn1 | – | – | 38% | inhibition in vivo at 0.5 mg/kg (Canis familiaris [13]): 21%
42 | 0.24 | 2 µM | Nc1n[nH]c(-c2ccnc(NCCO)c2)n1 | -1.31 | 34% | – | –
